Measurements published in ChEMBL document CHEMBL4819066, “Repurposing primaquine as a polyamine conjugate to become an antibiotic adjuvant” (Bioorg Med Chem, 2021).

What was measured:
[1] = test system: Klebsiella pneumoniae; test: Antibacterial activity against Klebsiella pneumoniae ATCC 700603 assessed as reduction in microbial growth after 18 hrs by resazurin dye based assay; assay type: functional
Procedure, shortened: (§1)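 Bacteria grown overnight at 37 °C in LB, NB or MHB, diluted 40-fold into MHB and grown 1.5-2 h to mid-log phase. Inoculum 5 × 10^5 CFU/mL (final), 2-fold serial dilutions, final range 0.008-32 µg/mL, in duplicate. […] Colistin as positive control, Z'-factor >0.4 for plate QC.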

[2] = test system: Candida albicans; test: Antifungal activity against Candida albicans ATCC 90028 assessed as reduction in microbial growth after 36 hrs by absorbance at OD530; settings: ATCC 90028, 36 h
[3] = test system: Staphylococcus aureus; test: Antibacterial activity against methicillin-resistant Staphylococcus aureus ATCC 43300 assessed as reduction in microbial growth after 18 hrs by resazurin dye based assay; assay type: functional
Procedure, shortened: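 Overnight culture at 37 °C, diluted 40-fold in MHB and grown 1.5-2 h to mid-log. Inoculum 5 × 10^5 CFU/mL. Two-fold serial dilutions, final 0.008-32 µg/mL, in duplicate. […] Vancomycin served as the Gram-positive standard.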

[4] = test system: Cryptococcus neoformans; test: Antifungal activity against Cryptococcus neoformans ATCC 208821 assessed as reduction in microbial growth after 36 hrs by resazurin dye based assay; assay type: functional
Procedure, shortened: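 Yeast grown 3 days on YPD agar at 30 °C and diluted in YNB broth to 2.5 × 10^3 CFU/mL. Compounds at 0.008-32 µg/mL final, 2-fold dilutions, in duplicate. After 36 h at 35 °C without shaking, resazurin added at 0.006% final for a further 3 h; MIC read as absorbance at OD570-600. Fluconazole as positive control.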

[5] = test system: Pseudomonas aeruginosa; test: Potentiation of doxycycline-induced antibacterial activity against Pseudomonas aeruginosa ATCC 27853 assessed as complete reduction in visible microbial growth after 18 hrs in presence of 4.5 uM doxycycline by two fold serial dilution method; assay type: functional
Procedure, shortened: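 Adjuvant test by broth dilution: inoculum 5 × 10^5 CFU in 200 µL MHB. Two-fold serial dilutions of each derivative were given with doxycycline fixed at 2 µg/mL. After 18 h at 37 °C, the value recorded was the lowest adjuvant concentration giving complete absence of visible growth. Three independent repeats.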

[6] = test system: Pseudomonas aeruginosa; test: Antibacterial activity against Pseudomonas aeruginosa ATCC 27853 assessed as reduction in microbial growth after 18 hrs by resazurin dye based assay; assay type: functional; procedure, shortened: as §1
[7] = test system: Acinetobacter baumannii; test: Antibacterial activity against Acinetobacter baumannii ATCC 19606 assessed as reduction in microbial growth after 18 hrs by resazurin dye based assay; assay type: functional; settings: ATCC 19606 = CIP 70.34 = JCM 6841; procedure, shortened: as §1
[8] = test system: Escherichia coli; test: Antibacterial activity against Escherichia coli ATCC 25922 assessed as reduction in microbial growth after 18 hrs by resazurin dye based assay; assay type: functional; procedure, shortened: as §1

Compound | MIC [1] | MIC [2] | MIC [3] | MIC [4] | MIC [5] | MIC [6] | MIC [7] | MIC [8]
COc1cc(NC(=O)CCC(=O)NCCCNCCCCCCNCCCNC(=O)CCC(=O)Nc2cc(OC)cc3cccnc23)c2ncccc2c1 | > 33 µM | > 33 µM | > 33 µM | > 33 µM | 300 µM | > 33 µM | > 33 µM | > 33 µM
C[C@H]1c2cccc(O)c2C(=O)C2=C(O)[C@]3(O)C(=O)C(C(N)=O)=C(O)[C@@H](N(C)C)[C@@H]3[C@@H](O)[C@@H]21 [DOXYCYCLINE] | – | – | – | – | – | > 45 µM | – | –
O=C(CCC(=O)Nc1ccc2ccccc2n1)NCCCNCCCCCCCCCCNCCCNC(=O)CCC(=O)Nc1ccc2ccccc2n1 | > 33.1 µM | > 33.1 µM | > 33.1 µM | > 33.1 µM | 517 µM | > 33.1 µM | > 33.1 µM | > 33.1 µM
O=C(CCC(=O)Nc1ccc2ccccc2n1)NCCCNCCCCNCCCNC(=O)CCC(=O)Nc1ccc2ccccc2n1 | > 36.2 µM | > 36.2 µM | > 36.2 µM | > 36.2 µM | 566 µM | > 36.2 µM | > 36.2 µM | > 36.2 µM
O=C(CCC(=O)NCc1ccccn1)NCCCNCCCCCCCCCCNCCCNC(=O)CCC(=O)NCc1ccccn1 | > 35.8 µM | > 35.8 µM | > 35.8 µM | > 35.8 µM | 559 µM | > 35.8 µM | > 35.8 µM | > 35.8 µM
O=C(CCC(=O)Nc1ccc2ncccc2c1)NCCCNCCCCCCCCCCNCCCNC(=O)CCC(=O)Nc1ccc2ncccc2c1 | > 33.1 µM | > 33.1 µM | > 33.1 µM | > 33.1 µM | 517 µM | > 33.1 µM | > 33.1 µM | > 33.1 µM
O=C(CCC(=O)NCc1ccccn1)NCCCNCCCCNCCCNC(=O)CCC(=O)NCc1ccccn1 | > 39.5 µM | > 39.5 µM | > 39.5 µM | > 39.5 µM | 617 µM | > 39.5 µM | > 39.5 µM | > 39.5 µM
O=C(CCC(=O)NCc1cccnc1)NCCCNCCCCNCCCNC(=O)CCC(=O)NCc1cccnc1 | > 39.5 µM | > 39.5 µM | > 39.5 µM | > 39.5 µM | 617 µM | > 39.5 µM | > 39.5 µM | > 39.5 µM
COc1cc(NC(=O)CCC(=O)NCCCNCCCCCCCCCCNCCCNC(=O)CCC(=O)Nc2cc(OC)cc3cccnc23)c2ncccc2c1 | > 31.2 µM | > 31.2 µM | 3.9 µM | > 31.2 µM | 300 µM | > 31.2 µM | > 31.2 µM | > 31.2 µM
CN[C@H](CC(C)C)C(=O)N[C@H]1C(=O)N[C@@H](CC(N)=O)C(=O)N[C@H]2C(=O)N[C@H]3C(=O)N[C@H](C(=O)N[C@H](C(=O)O)c4cc(O)cc(O)c4-c4cc3ccc4O)[C@H](O)c3ccc(c(Cl)c3)Oc3cc2cc(c3O[C@@H]2O[C@H](CO)[C@@H](O)[C@H](O)[C@H]2O[C@H]2C[C@](C)(N)[C@H](O)[C@H](C)O2)Oc2ccc(cc2Cl)[C@H]1O [VANCOMYCIN] | – | – | 0.7 µM | – | – | – | – | –
O=C(CCC(=O)Nc1cccc2cccnc12)NCCCNCCCCCCNCCCNC(=O)CCC(=O)Nc1cccc2cccnc12 | > 35.1 µM | > 35.1 µM | 17.6 µM | > 35.1 µM | 100 µM | > 35.1 µM | > 35.1 µM | > 35.1 µM
O=C(CCC(=O)NCc1cccnc1)NCCCNCCCCCCCCCCNCCCNC(=O)CCC(=O)NCc1cccnc1 | > 35.8 µM | > 35.8 µM | > 35.8 µM | > 35.8 µM | 559 µM | > 35.8 µM | > 35.8 µM | > 35.8 µM
OC(Cn1cncn1)(Cn1cncn1)c1ccc(F)cc1F [FLUCONAZOLE] | – | 0.4 µM | – | 26 µM | – | – | – | –
COLISTIN | 0.2 µM | – | – | – | – | 0.2 µM | 0.2 µM | 0.1 µM
